Tests used:
Type in all cases: ADME, organism-based, Macaca mulatta
[1] = system: Striatum; experiment: Biodistribution in rhesus monkey striatum at 150.3 MBq, iv after 0.25 mins; details: in vivo, 15 s
[2] = system: Striatum; experiment: Biodistribution in rhesus monkey striatum at 150.3 MBq, iv after 0.75 mins; details: in vivo, 45 s
[3] = Biodistribution in rhesus monkey cerebellum at 150.3 MBq, iv after 0.75 mins; details: in vivo, 45 s
How it was run: (§1)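 Male rhesus monkey under ketamine (10 mg/kg im) with head fixation. After a 20 min 68Ge-68Ga transmission scan, the [11C]-labelled tracer in saline (pH 7.4) was injected iv, at 2.9 TBq/μmol specific radioactivity at injection. A dynamic 3D PET scan followed over 90 min (6×0.5, 7×1, 20×2, 8×5 min frames). Regions were defined on T1-weighted 1.5 T MRI, and uptake is given as %ID/mL.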

[4] = system: Striatum; experiment: Biodistribution in rhesus monkey striatum at 150.3 MBq, iv after 1.25 mins; details: in vivo, 75 s
[5] = Biodistribution in rhesus monkey occipital lobe at 150.3 MBq, iv after 1.25 mins; details: in vivo, 75 s
How it was run: (§2)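 Male rhesus monkey under ketamine 10 mg/kg im, head fixed; 20 min 68Ge-68Ga transmission scan, then 90 min dynamic 3D PET (6×0.5, 7×1, 20×2, 8×5 min frames) after iv [11C]-labelled tracer in saline, specific radioactivity about 2.9 TBq/μmol at injection. Regions defined on T1-weighted MRI; uptake expressed as % injected dose per mL.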

[6] = system: Hippocampus; experiment: Biodistribution in rhesus monkey hippocampus at 150.3 MBq, iv after 2.25 mins; details: in vivo, 135 s
How it was run: (§3)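 Single male rhesus monkey anesthetized with ketamine 10 mg/kg im, head fixed. Attenuation correction by 20 min 68Ge-68Ga transmission scan. [11C]-tracer in saline (pH 7.4) given iv, specific radioactivity 2.9 TBq/μmol at injection. Dynamic 3D PET emission scan over 90 min in frames of 0.5 to 5 min. MRI T1 images used to define VOIs. Uptake expressed as […].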

[7] = Biodistribution in rhesus monkey occipital lobe at 150.3 MBq, iv after 2.25 mins; details: in vivo, 135 s; how it was run: as §2
[8] = Biodistribution in rhesus monkey cingulate cortex at 150.3 MBq, iv after 4.5 mins; details: in vivo, 0.075 h; how it was run: as §1
[9] = system: Hippocampus; experiment: Biodistribution in rhesus monkey hippocampus at 150.3 MBq, iv after 5.5 mins; details: in vivo; how it was run: as §2
[10] = Biodistribution in rhesus monkey cingulate cortex at 150.3 MBq, iv after 5.5 mins; details: in vivo; how it was run: as §3
[11] = system: Striatum; experiment: Biodistribution in rhesus monkey striatum at 150.3 MBq, iv after 5.5 mins; details: in vivo
[12] = Biodistribution in rhesus monkey cingulate cortex at 150.3 MBq, iv after 6.5 mins; details: in vivo; how it was run: as §3
[13] = Biodistribution in rhesus monkey retina at 150.3 MBq, iv after 7.5 mins; details: in vivo, 0.125 h
[14] = Biodistribution in rhesus monkey cingulate cortex at 150.3 MBq, iv after 13 mins; details: in vivo; how it was run: as §1
[15] = Biodistribution in rhesus monkey entorhinal cortex at 150.3 MBq, iv after 13 mins; details: in vivo; how it was run: as §3
[16] = system: Hippocampus; experiment: Biodistribution in rhesus monkey hippocampus at 150.3 MBq, iv after 15 mins; details: in vivo, 0.25 h; how it was run: as §3
[17] = Biodistribution in rhesus monkey cingulate cortex at 150.3 MBq, iv after 19 mins; details: in vivo; how it was run: as §1
[18] = Biodistribution in rhesus monkey entorhinal cortex at 150.3 MBq, iv after 19 mins; details: in vivo; how it was run: as §3
[19] = system: Striatum; experiment: Biodistribution in rhesus monkey striatum at 150.3 MBq, iv after 23 mins; details: in vivo
[20] = Biodistribution in rhesus monkey retina at 150.3 MBq, iv after 23 mins; details: in vivo
[21] = system: Hippocampus; experiment: Biodistribution in rhesus monkey hippocampus at 150.3 MBq, iv after 25 mins; details: in vivo; how it was run: as §3
[22] = Biodistribution in rhesus monkey cerebellum at 150.3 MBq, iv after 29 mins; details: in vivo; how it was run: as §1
[23] = Biodistribution in rhesus monkey cingulate cortex at 150.3 MBq, iv after 31 mins; details: in vivo; how it was run: as §1
[24] = Biodistribution in rhesus monkey occipital lobe at 150.3 MBq, iv after 31 mins; details: in vivo; how it was run: as §2
[25] = system: Hippocampus; experiment: Biodistribution in rhesus monkey hippocampus at 150.3 MBq, iv after 33 mins; details: in vivo, 0.55 h; how it was run: as §2
[26] = Biodistribution in rhesus monkey entorhinal cortex at 150.3 MBq, iv after 33 mins; details: in vivo, 0.55 h; how it was run: as §3
[27] = system: Striatum; experiment: Biodistribution in rhesus monkey striatum at 150.3 MBq, iv after 33 mins; details: in vivo, 0.55 h
[28] = system: Striatum; experiment: Biodistribution in rhesus monkey striatum at 150.3 MBq, iv after 35 mins; details: in vivo
[29] = system: Hippocampus; experiment: Biodistribution in rhesus monkey hippocampus at 150.3 MBq, iv after 37 mins; details: in vivo; how it was run: as §2
[30] = Biodistribution in rhesus monkey occipital lobe at 150.3 MBq, iv after 41 mins; details: in vivo
How it was run: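 A male rhesus monkey was anaesthetised with ketamine 10 mg/kg im and placed in a head fixation device. A 20 min 68Ge-68Ga transmission scan was run for attenuation correction. Radiotracer in saline (pH 7.4) was given iv, about 52 pmol (18 ng), at 2.9 TBq/μmol at injection. A dynamic 3D PET scan followed for 90 min. Regional VOIs were defined on a T1-weighted MRI, with uptake expressed as %ID/mL.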

[31] = Biodistribution in rhesus monkey cingulate cortex at 150.3 MBq, iv after 47 mins; details: in vivo; how it was run: as §1
[32] = Biodistribution in rhesus monkey cerebellum at 150.3 MBq, iv after 57.5 mins; details: in vivo; how it was run: as §1
[33] = system: Striatum; experiment: Biodistribution in rhesus monkey striatum at 150.3 MBq, iv after 62.5 mins; details: in vivo
[34] = Biodistribution in rhesus monkey retina at 150.3 MBq, iv after 62.5 mins; details: in vivo
[35] = system: Hippocampus; experiment: Biodistribution in rhesus monkey hippocampus at 150.3 MBq, iv after 67.5 mins; details: in vivo, 1.125 h; how it was run: as §2
[36] = Biodistribution in rhesus monkey cingulate cortex at 150.3 MBq, iv after 67.5 mins; details: in vivo, 1.125 h; how it was run: as §3
[37] = system: Hippocampus; experiment: Biodistribution in rhesus monkey hippocampus at 150.3 MBq, iv after 77.5 mins; details: in vivo; how it was run: as §2
[38] = Biodistribution in rhesus monkey occipital lobe at 150.3 MBq, iv after 77.5 mins; details: in vivo
[39] = system: Striatum; experiment: Biodistribution in rhesus monkey striatum at 150.3 MBq, iv after 82.5 mins; details: in vivo, 1.375 h
[40] = Biodistribution in rhesus monkey entorhinal cortex at 150.3 MBq, iv after 87.5 mins; details: in vivo; how it was run: as §3
[41] = Biodistribution in rhesus monkey occipital lobe at 150.3 MBq, iv after 8.5 mins; details: in vivo
[42] = system: Hippocampus; experiment: Biodistribution in rhesus monkey hippocampus at 150.3 MBq, iv after 52.5 mins; details: in vivo, 0.875 h; how it was run: as §2
[43] = system: Striatum; experiment: Biodistribution in rhesus monkey striatum at 150.3 MBq, iv after 52.5 mins; details: in vivo, 0.875 h
[44] = Biodistribution in rhesus monkey occipital lobe at 150.3 MBq, iv after 52.5 mins; details: in vivo, 0.875 h
[45] = Biodistribution in rhesus monkey retina at 150.3 MBq, iv after 72.5 mins; details: in vivo

Work on [11CH3]Oc1cccc(C(=O)NCCN2CCN(c3ncccc3C#N)CC2)c1 yielded a Drug uptake [1] of 42.71 kBq/ml, a Drug uptake [2] of 64.38 kBq/ml and a Drug uptake [3] of 56.67 kBq/ml. The Drug uptake [4] was 60.2 kBq/ml, the Drug uptake [5] was 55.16 kBq/ml and the Drug uptake [6] was 50.51 kBq/ml. The Drug uptake [7] was 44.53 kBq/ml, the Drug uptake [8] was 39.8367 kBq/ml and the Drug uptake [9] was 39.36 kBq/ml. It also gave a Drug uptake [10] of 36.57 kBq/ml, a Drug uptake [11] of 39.4 kBq/ml and a Drug uptake [12] of 35.15 kBq/ml. For the same compound, the Drug uptake [13] was 43.92 kBq/ml, the Drug uptake [14] was 22.54 kBq/ml and the Drug uptake [15] was 22.48 kBq/ml. The Drug uptake [16] was 20.97 kBq/ml, the Drug uptake [17] was 18.84 kBq/ml and the Drug uptake [18] was 21.93 kBq/ml. It also gave a Drug uptake [19] of 18.52 kBq/ml, a Drug uptake [20] of 54.68 kBq/ml and a Drug uptake [21] of 16.72 kBq/ml. The Drug uptake [22] was 14.54 kBq/ml, the Drug uptake [23] was 14.33 kBq/ml and the Drug uptake [24] was 12.89 kBq/ml. For the same compound, the Drug uptake [25] was 13.18 kBq/ml, the Drug uptake [26] was 16.29 kBq/ml and the Drug uptake [27] was 14.6624 kBq/ml. For the same compound, the Drug uptake [28] was 13.39 kBq/ml, the Drug uptake [29] was 12.43 kBq/ml and the Drug uptake [30] was 9.836 kBq/ml. The Drug uptake [31] was 10.29 kBq/ml, the Drug uptake [32] was 9.179 kBq/ml and the Drug uptake [33] was 9.547 kBq/ml. The Drug uptake [34] was 54.08 kBq/ml, the Drug uptake [35] was 8.799 kBq/ml and the Drug uptake [36] was 9.959 kBq/ml. The Drug uptake [37] was 8.119 kBq/ml, the Drug uptake [38] was 8.127 kBq/ml and the Drug uptake [39] was 8.324 kBq/ml. It also gave a Drug uptake [40] of 10.53 kBq/ml, a Drug uptake [41] of 25.53 kBq/ml and a Drug uptake [42] of 9.565 kBq/ml. The Drug uptake [43] was 10.06 kBq/ml, the Drug uptake [44] was 9.487 kBq/ml and the Drug uptake [45] was 51.43 kBq/ml.
